Source: ChEMBL document CHEMBL4330098, “Identification of peptidomimetics as novel chemical probes modulating fibroblast growth factor 14 (FGF14) and voltage-gated sodium channel 1.6 (Nav1.6) protein-protein interactions” (Bioorg Med Chem Lett, 2019)
Calls of active or inactive are those of the source. No cut-off for these calls is given here. Residues, ends and D or L forms follow the SMILES beside them. *: point of attachment. Fmoc = O=C(OCC1c2ccccc2-c2ccccc21)*; Cbz = O=C(OCc1ccccc1)*; Boc = CC(C)(C)OC(=O)*; Bz = O=C(c1ccccc1)*

Tests used:
Format in all cases: cell-based
[1] = target: Luciferin 4-monooxygenase (Photinus pyralis) (UniProt P08659); assay: Effect on firefly luciferase activity expressed in HEK293 cells at 50 uM by luminescence assay
Method in brief: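 HEK293 cells transiently transfected with full-length Photinus (firefly) luciferase. Compounds dissolved in DMSO and diluted in medium to 50 μM final in 0.5% DMSO. Luminescence expressed as % of maximal, relative to 0.5% DMSO vehicle.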

[2] = target: T1, Fibroblast growth factor 14/SCN8A (Homo sapiens) (UniProt Q9UQD0+Q92915); assay: Inhibition of Cluc-FGF14 (unknown origin)/CD4-Nav1.6-Nluc (unknown origin) protein-protein interaction using FGF14/NAV1.6 using HEK293 cells expressing FGF14/Nav1.6 by split luciferase complementation assay
Method in brief: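 Split-luciferase complementation in HEK293 cells expressing Cluc-FGF14 and CD4-Nav1.6-Nluc. Five-point dose response at 1, 10, 25, 50 and 100 μM.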

HEK293 = assay: Cytotoxicity against HEK293 cells assessed as reduction in cell viability at 50 uM by LDH release assay; conditions: human, hek293, 50 µM
Method in brief: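 LDH release cytotoxicity assay in HEK293 cells, compounds given at 50 μM final. Read-out is % cytotoxicity. Data are mean ± S.E.M.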

[3] = target: Sodium channel protein type 8 subunit alpha (Homo sapiens) (UniProt Q9UQD0); assay: Inhibition of Nav1.6 (unknown origin) expressed in HEK293 cells assessed as activation constant at 10 uM after 1 hr at -70 mV holding potential by whole cell patch clamp method (reference value: 3.4 +/- 0.2 mV)
[4] = target: Sodium channel protein type 8 subunit alpha (Homo sapiens) (UniProt Q9UQD0); assay: Inhibition of Nav1.6 (unknown origin) expressed in HEK293 cells assessed as V1/2 of steady-state of inactivation at 10 uM after 1 hr at -70 mV holding potential by whole cell patch clamp method (reference value: […])
[5] = target: Sodium channel protein type 8 subunit alpha (Homo sapiens) (UniProt Q9UQD0); assay: Inhibition of Nav1.6 (unknown origin) expressed in HEK293 cells assessed as inactivation time constant at 10 uM after 1 hr at -70 mV holding potential by whole cell patch clamp method (reference value: 2.04 +/- 0.3 milliseconds)
[6] = target: T1, Fibroblast growth factor 14/SCN8A (Homo sapiens); assay: Modulation of Cluc-FGF14 (unknown origin)/CD4-Nav1.6-Nluc (unknown origin) protein-protein interaction using FGF14/NAV1.6 using HEK293 cells expressing FGF14/Nav1.6 assessed as luminescent response at 50 uM by split luciferase complementation assay relative to control
Method in brief: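 Split-luciferase complementation in HEK293 cells co-transfected with Cluc-FGF14 and CD4-Nav1.6-Nluc plasmids. Compounds in DMSO, diluted in medium to 50 μM final, 0.5% DMSO. Luminescence reported as % maximal vs 0.5% DMSO vehicle.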

T1 sequence (Q92915 whole entry, looked up): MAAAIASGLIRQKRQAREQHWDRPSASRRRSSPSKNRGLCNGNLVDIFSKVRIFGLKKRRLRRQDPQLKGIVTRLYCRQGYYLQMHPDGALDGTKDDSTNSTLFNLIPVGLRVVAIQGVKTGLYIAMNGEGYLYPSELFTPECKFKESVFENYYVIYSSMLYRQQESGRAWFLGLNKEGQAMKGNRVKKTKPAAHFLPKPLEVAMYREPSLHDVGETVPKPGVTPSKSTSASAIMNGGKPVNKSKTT
T1 sequence (Q9UQD0 whole entry, looked up): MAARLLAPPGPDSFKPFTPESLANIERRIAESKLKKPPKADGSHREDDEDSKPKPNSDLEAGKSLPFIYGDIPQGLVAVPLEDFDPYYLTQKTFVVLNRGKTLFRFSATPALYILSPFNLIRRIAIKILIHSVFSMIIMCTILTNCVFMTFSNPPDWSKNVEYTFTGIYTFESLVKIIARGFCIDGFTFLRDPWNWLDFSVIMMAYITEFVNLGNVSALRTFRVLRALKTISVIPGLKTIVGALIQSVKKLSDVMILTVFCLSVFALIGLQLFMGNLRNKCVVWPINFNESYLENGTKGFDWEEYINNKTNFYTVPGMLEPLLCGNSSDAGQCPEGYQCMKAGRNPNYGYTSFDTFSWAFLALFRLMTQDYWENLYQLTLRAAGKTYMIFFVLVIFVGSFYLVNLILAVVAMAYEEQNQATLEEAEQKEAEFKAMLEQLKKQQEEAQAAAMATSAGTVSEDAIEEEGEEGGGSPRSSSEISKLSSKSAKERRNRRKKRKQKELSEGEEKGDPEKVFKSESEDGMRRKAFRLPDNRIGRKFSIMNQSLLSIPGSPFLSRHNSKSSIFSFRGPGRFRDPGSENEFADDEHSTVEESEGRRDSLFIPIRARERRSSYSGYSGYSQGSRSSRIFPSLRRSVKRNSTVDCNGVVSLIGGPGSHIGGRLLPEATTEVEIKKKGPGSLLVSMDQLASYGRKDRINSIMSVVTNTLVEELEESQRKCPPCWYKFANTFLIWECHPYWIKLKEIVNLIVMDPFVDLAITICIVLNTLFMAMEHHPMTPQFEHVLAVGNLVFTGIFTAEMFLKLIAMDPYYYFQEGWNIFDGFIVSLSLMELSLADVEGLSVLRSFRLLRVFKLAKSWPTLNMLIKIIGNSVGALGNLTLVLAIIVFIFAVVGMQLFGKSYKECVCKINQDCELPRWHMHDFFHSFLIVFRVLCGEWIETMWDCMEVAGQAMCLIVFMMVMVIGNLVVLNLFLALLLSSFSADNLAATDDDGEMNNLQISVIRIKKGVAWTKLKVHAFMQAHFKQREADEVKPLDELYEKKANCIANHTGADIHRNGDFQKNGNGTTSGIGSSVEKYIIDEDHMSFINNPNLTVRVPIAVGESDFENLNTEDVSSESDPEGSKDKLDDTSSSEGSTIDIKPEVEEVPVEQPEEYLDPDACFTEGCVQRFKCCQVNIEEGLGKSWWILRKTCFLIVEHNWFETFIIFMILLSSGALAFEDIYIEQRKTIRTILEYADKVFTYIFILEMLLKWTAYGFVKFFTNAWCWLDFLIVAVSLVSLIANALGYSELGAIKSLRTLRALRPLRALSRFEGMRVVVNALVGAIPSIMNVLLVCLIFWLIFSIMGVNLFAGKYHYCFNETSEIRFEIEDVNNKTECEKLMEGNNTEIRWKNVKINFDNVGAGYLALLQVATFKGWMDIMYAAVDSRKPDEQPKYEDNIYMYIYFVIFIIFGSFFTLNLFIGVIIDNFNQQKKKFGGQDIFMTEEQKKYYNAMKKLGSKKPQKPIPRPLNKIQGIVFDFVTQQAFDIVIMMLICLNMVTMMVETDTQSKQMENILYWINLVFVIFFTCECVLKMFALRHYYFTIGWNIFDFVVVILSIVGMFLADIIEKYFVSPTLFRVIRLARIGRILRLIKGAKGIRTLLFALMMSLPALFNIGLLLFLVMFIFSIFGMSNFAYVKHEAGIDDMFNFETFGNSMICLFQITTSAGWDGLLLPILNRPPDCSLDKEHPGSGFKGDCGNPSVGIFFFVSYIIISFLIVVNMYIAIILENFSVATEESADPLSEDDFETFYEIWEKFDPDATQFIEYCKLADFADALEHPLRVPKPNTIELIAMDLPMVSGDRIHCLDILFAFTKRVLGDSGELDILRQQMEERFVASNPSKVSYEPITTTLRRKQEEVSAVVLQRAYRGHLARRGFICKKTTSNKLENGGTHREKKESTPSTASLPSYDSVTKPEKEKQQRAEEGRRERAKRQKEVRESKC
Luciferin 4-monooxygenase (Photinus pyralis), sequence (P08659 whole entry): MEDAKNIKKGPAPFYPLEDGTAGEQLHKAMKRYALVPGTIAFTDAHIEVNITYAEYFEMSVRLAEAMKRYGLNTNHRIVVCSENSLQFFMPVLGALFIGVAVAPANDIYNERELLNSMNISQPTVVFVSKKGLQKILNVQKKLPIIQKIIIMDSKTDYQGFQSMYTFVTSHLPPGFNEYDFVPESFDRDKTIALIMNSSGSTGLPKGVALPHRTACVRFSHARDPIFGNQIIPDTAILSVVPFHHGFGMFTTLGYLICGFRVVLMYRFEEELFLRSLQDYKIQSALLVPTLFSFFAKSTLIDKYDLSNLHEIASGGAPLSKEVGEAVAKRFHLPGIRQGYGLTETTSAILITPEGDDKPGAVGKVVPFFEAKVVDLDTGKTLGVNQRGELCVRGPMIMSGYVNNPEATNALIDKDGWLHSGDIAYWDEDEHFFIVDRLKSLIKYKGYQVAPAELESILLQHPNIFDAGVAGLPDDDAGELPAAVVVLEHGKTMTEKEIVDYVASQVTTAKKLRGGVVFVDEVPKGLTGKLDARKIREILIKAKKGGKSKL
Sodium channel protein type 8 subunit alpha (Homo sapiens), sequence (Q9UQD0 whole entry, looked up): as the sequence (Q9UQD0 whole entry, looked up) above

Compound	Activity [1]	inhibition [2]	Activity (HEK293)	Kact [3]	V1/2 [4]	TIME [5]	Activity [6]
COC(=O)[C@H](CCCCNC(=O)OCC1c2ccccc2-c2ccccc21)NC(=O)[C@@H]1CCCN1C(=O)[C@H](CC(C)C)NC(=O)[C@H](Cc1ccccc1)NC(C)=O (Ac-FLPK(Fmoc)-OMe)	inactive	Dose-dependent effect	Non-Toxic	3.9 mV	-57.7 mV	5.69e-07 h	–
CC(=O)N1CCC[C@H]1C(=O)N[C@@H](CC(C)C)C(=O)N[C@@H](CCCCNC(=O)OC(C)(C)C)C(N)=O (Ac-Pro-Leu-Lys(Boc)-NH2)	inactive	–	–	–	–	–	–
CC(C)C[C@H](NC(=O)[C@H](Cc1ccccc1)NC(=O)c1ccccc1)C(=O)N1CCC[C@H]1C(=O)N[C@@H](CCCCNC(=O)OC(C)(C)C)C(N)=O (Bz-FLPK(Boc)-NH2)	inactive	Dose-dependent effect	Non-Toxic	–	–	–	–
CC(C)C[C@H](NC(=O)[C@H](Cc1ccccc1)NC(=O)OCc1ccccc1)C(=O)N1CCC[C@H]1C(=O)N[C@@H](CCCCNC(=O)OC(C)(C)C)C(N)=O (Cbz-FLPK(Boc)-NH2)	inactive	–	–	–	–	–	–
COC(=O)[C@H](CCCCNC(=O)OCC1c2ccccc2-c2ccccc21)NC(=O)[C@@H]1CCCN1C(=O)[C@H](CC(C)C)NC(=O)[C@@H](N)Cc1ccccc1 (H-FLPK(Fmoc)-OMe)	inactive	–	–	–	–	–	124%
CC(C)C[C@H](N)C(=O)N1CCC[C@H]1C(=O)N[C@@H](CCCCN)C(N)=O (H-Leu-Pro-Lys-NH2)	inactive	–	Non-Toxic	–	–	–	142%
